Published values gathered from unrelated publications.
Protocols differ between the studies behind these lines.
Target: Ephrin type-A receptor 2 (EPHA2, Homo sapiens, UniProt P29317)

| SMILES | assay | setting | quantity | result |
| --- | --- | --- | --- | --- |
| CNC(=O)c1cc(Oc2ccc(NC(=O)Nc3ccc(Cl)c(C(F)(F)F)c3)cc2)ccn1 | enzyme activity, inhibitor | 10 µM | inhibition | 96% |
| CC(C)(C)C(=O)c1sc(NC2CCCCC2)nc1N | enzyme activity, inhibitor | 10 µM | remaining activity | 106% |
| O=C(Nc1cnn(-c2csc(C(=O)NC3COC3)c2)c1)Nc1ccccc1Cl | enzyme activity, inhibitor | 5 µM | remaining activity | 101% |
| COc1ccc(COc2ccc(Cc3cnc(N)nc3N)cc2OC)cc1 | cell-free assay | 0.5 µM | remaining signal | 107% |
| O=C(N1CCS(=O)(=O)CC1)N1C[C@H](c2ccc(OC(F)(F)F)cc2)C[C@H](c2nc(C3CC3)no2)C1 | cell-free assay, competition with immobilised ligand | 1 µM | remaining binding | 100% |
| Cc1ccc(Nc2nccc(N(C)c3ccc4c(C)n(C)nc4c3)n2)cc1S(N)(=O)=O | enzyme activity, inhibitor | 10 µM | inhibition | 43% |
| COc1cc(Nc2cnc(C#N)c(O[C@H](C)CN(C)C)n2)ncc1-c1cnn(C)c1 | enzyme activity, inhibitor, radiometric | 10 µM | remaining activity | 24% |
| Cc1ccc(C(=O)NCc2ccsc2)cc1C#Cc1cn(C(C)C)c2ncnc(N)c12 | enzyme activity, inhibitor | 1 µM | activity vs control | 2% |
| CCN(CC)CCNC(=O)c1c(C)[nH]c(/C=C2\C(=O)Nc3ccc(F)cc32)c1C | enzyme activity, inhibitor | 0.3 µM | inhibition | -12% |
| COc1ccc2c(O[C@@H]3C[C@H]4C(=O)N[C@]5(C(=O)O)CC5/C=C\CCCCC[C@H](NC(=O)OC5CCCC5)C(=O)N4C3)cc(-c3csc(NC(=O)C(C)C)n3)nc2c1C (stereo partly drawn) | cell-free assay, competition with immobilised ligand | 1 µM | remaining binding | 80% |
| N#CCCc1ccc2c(c1)-c1[nH]c3ccc([N+](=O)[O-])cc3c1CC(=O)N2 | cell-free assay | 0.5 µM | remaining signal | 93.6% |
| Cc1cnc(NC2CCOCC2)nc1-n1cnc(C(=O)NC(CN)c2cc(F)cc(Cl)c2)c1 (stereo not drawn) | enzyme activity, inhibitor, radiometric | 1 µM | remaining activity | 101% |
| COc1cc2ncnc(Nc3ccc(Oc4ccccc4)c(C)c3C)c2cc1OC | enzyme activity, inhibitor | 1 µM | inhibition | 2% |
| COc1cc(/C=C/C(=O)CC(=O)/C=C/c2ccc(O)c(OC)c2)ccc1O | enzyme activity, inhibitor | 1 µM | activity vs control | 104% |
| CCCS(=O)(=O)Nc1ccc(F)c(C(=O)c2c[nH]c3ncc(-c4ccc(Cl)cc4)cc23)c1F | enzyme activity, inhibitor | 1 µM | inhibition | < 10% |
| CS(=O)(=O)N1CCCC(NC(=O)[C@H](CCC2CCCCC2)NC(=O)c2ccc(CNc3ncnc4c3nnn4-c3ccccc3)cc2)C1 (stereo partly drawn) | cell-free assay, competition with immobilised ligand | 0.1 µM | remaining binding | 100% |
| CS(=O)(=O)Nc1cccc(-c2csc(NC(=O)CSc3nc4nccnc4c(=O)n3CCc3ccccc3)n2)c1 | enzyme activity, inhibitor | 10 µM | inhibition | 9% |
| N#CC1(c2ccccn2)CCN(Cc2cc(C(=O)N3CCCC3)c(=O)n3ccccc23)CC1 | cell-free assay, competition with immobilised ligand | 1 µM | remaining binding | 86% |
| CC(C)(C)c1nc(-c2cccc(NS(=O)(=O)c3c(F)cccc3F)c2F)c(-c2ccnc(N)n2)s1 | enzyme activity, inhibitor, radiometric | 1 µM | remaining activity | 133% |
| CCN(CC)c1ccc(C2=NNC(=O)CC2C)cc1[N+](=O)[O-] (stereo not drawn) | enzyme activity, inhibitor | 10 µM | remaining activity | 97% |
| FC(F)c1nc2ccccc2n1-c1nc(N2CCOCC2)nc(N2CCOCC2)n1 | enzyme activity, inhibitor | 10 µM | remaining activity | 106% |
| COc1ccc2c(c1)O[C@@H](c1ccc(OC)c(OC)c1)C[C@H]2NC(=O)C1(c2ccc3c(c2)OC(F)(F)O3)CC1 | cell-free assay, competition with immobilised ligand | 1 µM | remaining binding | 95% |
| Cc1sc(C(=O)NC2COC2)cc1-n1cc(NC(=O)Nc2c(F)cccc2Cl)cn1 | enzyme activity, inhibitor | 10 µM | remaining activity | 102% |
| C#Cc1cccc(Nc2ncnc3cc(OCCOC)c(OCCOC)cc23)c1 | cell-free assay | 0.5 µM | remaining signal | 91.3% |
| CCc1ccccc1C(=O)Nc1n[nH]c2c(C)c(F)c(C3C(C#N)=C(C)N(C)C(C)=C3C#N)cc12 | cell-free assay, competition with immobilised ligand | 1 µM | remaining binding | 61% |
| CC/C(=N\NC(=O)NCc1cccc(O)c1)c1ccc(O)c(C)c1O | enzyme activity, inhibitor | 0.1 µM | inhibition | 3.9% |
| CN(c1ccnc(CNc2nc(Nc3ccc4c(c3)CC(=O)N4)ncc2C(F)(F)F)n1)S(C)(=O)=O | cell-free assay, competition with immobilised ligand | 1 µM | remaining binding | 80% |
| COc1cc(Cl)c(C(=O)N[C@@H](CN[C@H]2CC[C@@H](N)CC2)Cc2ccc(C#N)cc2)cc1-c1ccc(CN[C@H](C)c2ccc(C)cc2)o1 | enzyme activity, inhibitor | 1 µM | remaining activity | 93% |
| O=C(Nc1cnc(Oc2ccc(F)cc2)nc1)N1CCc2ncccc2[C@@H]1c1ccc(F)cc1 | cell-free assay, competition with immobilised ligand | 1 µM | remaining binding | 99% |
| CC(C)(O)[C@H]1CC[C@H](Nc2ccc3ncc(-c4cccc(C(F)(F)F)c4)n3n2)CC1 | enzyme activity, inhibitor | 1 µM | remaining activity | 93.9% |
